Assay outcomes (PubChem BioAssay)
RORa activator: RORA (human) activation; CHO-K1 Gal4-RORA LBD luciferase reporter, luminescence; percent increase over mock-subtracted basal signal; P35398; activation, % at 10 µM; 65,000 compounds, 1.5% hits; AID 560;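 active = activation above the mean of all tested compounds plus 3 SD, cut at about 49% in these data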;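 also: 0% = DMSO-treated RORA cells and 100% = added signal equal to DMSO minus mock-transfected cells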
MT1-MMP txn act: activates MT1-MMP transcription; HT1080 MT1-MMP promoter luciferase reporter, luminescence, overnight; stronger effect = higher value; activation factor at 10 µM; 86,000 compounds, 0.16% hits; AID 750;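 active = activation factor of at least 2 for MT1-MMP transcription at 10 µM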
CD11b adhes inh: CD11b/CD18-fibrinogen binding inhibition. P05107+P11215. K562 CD11b/CD18 adhesion to fibrinogen, ATPlite luminescence; Mn2+ added to activate the integrin. inhibition, % at 10 µM. 93,000 compounds, 0.54% hits. AID 1497;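 active = primary inhibition of 50% or more at 10 µM, then 40% or more on retest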
TNAP act mid DEA: human TNAP activation, intermediate phosphate acceptor | P05186 | purified TNAP, CDP-star luminescence, 100 mM DEA, 30 min; stronger effect = higher value; scale: 0 levamisole-inhibited, 1 vehicle-only enzyme | activation factor at 20 µM | 64,000 tested, under 10 active | AID 813;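 active = activation factor of at least 2 at 20 µM, relative to controls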
Mac1 fbg enh: CD11b/CD18-fibrinogen binding enhancement; P05107+P11215; K562 CD11b/CD18 adhesion to fibrinogen, ATPlite luminescence; activation, % at 10 µM; 93,000 compounds, 0.07% hits;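 active = 10 µM primary screen giving 50% or more activity, confirmed by 40% or more on retest at that dose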
SF1 activator: SF-1 (human) activation; 65,000 compounds, 1.9% hits; Q13285; CHO-K1 Gal4-SF-1 LBD luciferase reporter; % increase over DMSO SF-1-specific signal; AID 522; activation, % at 10 µM;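 active = activation above the mean activation of all tested compounds plus 3 SD, cut at about 50% in these data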
Target sequence (Q13285 whole entry, looked up, the tested form may be a part): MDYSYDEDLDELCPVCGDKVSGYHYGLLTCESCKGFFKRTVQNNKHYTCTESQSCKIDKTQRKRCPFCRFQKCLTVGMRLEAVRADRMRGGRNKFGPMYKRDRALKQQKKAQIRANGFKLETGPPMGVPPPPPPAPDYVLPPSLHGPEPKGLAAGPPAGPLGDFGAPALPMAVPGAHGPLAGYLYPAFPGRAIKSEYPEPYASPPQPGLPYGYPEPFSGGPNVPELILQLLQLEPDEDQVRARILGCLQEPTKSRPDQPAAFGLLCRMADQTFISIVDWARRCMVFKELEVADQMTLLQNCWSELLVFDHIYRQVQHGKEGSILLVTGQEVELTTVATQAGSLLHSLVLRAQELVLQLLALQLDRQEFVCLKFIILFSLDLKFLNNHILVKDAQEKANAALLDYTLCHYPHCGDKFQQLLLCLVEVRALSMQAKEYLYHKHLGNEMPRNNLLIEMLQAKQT
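Material: Gal4–SF-1 LBD one-hybrid luciferase reporter in CHO-K1 cells | Amount: 4,000 cells per well | Compound dosing: 10 µM single point, 1% DMSO | Schedule: 20 h compound treatment, 37 °C | Measured by: SteadyLite luciferase luminescence | Evaluation: Percent activation versus DMSO | Control set: DMSO-treated SF-1-transfected cells as negative, DMSO-treated mock-transfected cells lacking SF-1 as background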
Numbers without * were called inactive; x = no result shown. Most compounds without a hit are left out; they make up all but 2.1% or so of the library.

SMILES | RORa activator | MT1-MMP txn act | CD11b adhes inh | TNAP act mid DEA | Mac1 fbg enh | SF1 activator
Cn1c(C(=O)Nc2ccc3c(c2)OCO3)cc2sccc21 | 38 | 1.2 | 2 | 0.8 | 0 | 79*
Oc1ccc(-c2cccc(-c3ccc(O)cc3)n2)cc1 | 52* | 1.5 | 6 | 0.9 | 4 | 38
COC(=O)c1ccc(NC(=O)CN(Cc2ccc(Cl)cc2)S(C)(=O)=O)cc1 | x | 1.1 | 9 | x | 1 | x
CC1CCc2nc(NC(=O)C3CC3)sc2C1 (centres undefined) | x | 1.5 | 11 | x | -5 | x
COc1ccc(-c2cn(/N=C/c3ccc(Cl)cc3Cl)c(N)n2)cc1 | x | 1 | -9 | x | 12 | x
Cc1cccc2c1[nH]c1nc(N/N=C\c3ccco3)nnc12 | x | x | 8 | x | 15 | x
CCOC(=O)c1[nH]c2ccc(C)cc2c1N | 12 | 1.7 | x | 0.9 | x | 73*
COc1ccc(S(=O)(=O)N=C2C=C(C)C(=O)C(C)=C2)cc1 | x | x | 89* | x | 10 | x
CCOc1cccc(-c2nnc3sc(-c4cccs4)nn23)c1 | 12 | 1.2 | -14 | 0.9 | 1 | 0
COc1ccc(N2CC(O)=C(c3nc4ccccc4s3)C2=N)c(OC)c1 | 3 | 1.2 | -10 | 1 | 3 | 0
O=C(Nc1ccc2c(c1)OCO2)c1ccc(CN2CCOCC2)cc1 | 49* | 1.5 | 10 | 0.9 | 21 | 52*
N#Cc1c(-c2ccccc2)nc(-c2ccccc2)[nH]c1=O | x | x | 52* | x | -4 | x
C/C(CC(=O)NCc1ccco1)=N\NC(=O)COc1ccc(C)cc1 | x | x | -15 | x | -6 | x
c1csc(-c2ccc3ccccc3n2)c1 | 26 | 1.7 | 6 | 0.9 | 2 | 79*
CC(Cc1ccccc1)C(=O)NCCc1c[nH]c2ccccc12 (centres undefined) | x | 1.1 | x | x | x | x
O=c1[nH]c2ccccc2nc1-c1cccs1 | 9 | 1.4 | -12 | x | -3 | 54*
Brc1cccc(-c2nc(-c3ccncc3)no2)c1 | 47 | 1.3 | -1 | 0.9 | -2 | 60*
O=C(c1cccc(S(=O)(=O)Nc2cccc(C(F)(F)F)c2)c1)N1CCCCC1 | x | x | 2 | x | -5 | x
CC(C)(CC(=O)O)Cc1nc(-c2ccc(Cl)cc2)no1 | 0 | 1.1 | 6 | 1 | 2 | 63*
c1ccc2c(-c3nc(-c4ccncc4)no3)cccc2c1 | 25 | 1.5 | -10 | 0.8 | -4 | 74*
CCCCNc1ncnc2c1cnn2-c1ccc(C)cc1C | -7 | 1.2 | -37 | 0.9 | 2 | 4
CCOc1ccc(Nc2cc(C)nc(N3CCOCC3)n2)cc1 | -1 | 1.2 | -13 | 0.9 | -2 | 6
CC1(c2ccccc2)CC(C)(C)N2C(=O)/C(=C3\SC(=S)NC3=O)c3cccc1c32 (centres undefined) | x | x | 100* | x | -5 | x
CCCNC(=O)CC1C(=O)N(Cc2ccccc2)C(C)c2nc3ccccc3n21 (centres undefined) | x | 1 | 2 | x | -5 | x
Cc1ccc(NC(=O)CN2C(=O)S/C(=C\c3cccn3-c3cccc(C(=O)O)c3)C2=O)c(C)c1 | x | x | -17 | x | 87* | x
SMILES | RORa activator | MT1-MMP txn act | CD11b adhes inh | TNAP act mid DEA | Mac1 fbg enh | SF1 activator
CNC(=S)SCCOc1ccccc1C | x | x | 1 | x | 0 | x
COc1cccc(C(=O)Nc2cccc(SC)c2)c1 | 51* | 1.1 | 10 | 0.8 | 0 | 81*
COc1cc2cc(CN(Cc3nnnn3Cc3ccccc3)CC3CCCO3)c(=O)[nH]c2cc1OC (centres undefined) | -20 | 1 | 14 | 1 | 0 | 0
CCOC(=O)Cc1csc(N/C(=N/S(=O)(=O)c2cc(Br)ccc2OCC)c2ccccc2)n1 | x | x | 15 | x | 1 | x
CCc1c2c(nc3cccc(C(C)C)c13)-c1cccc(=O)n1C2 | x | 1.2 | x | x | x | x
N#C/C(=N\Nc1ccc(Cl)cc1)C(=O)c1ccccc1 | x | x | 94* | x | -8 | x
COc1cc(OC)cc(-c2nc3cc(C)ccc3o2)c1 | 57* | 1.3 | -27 | 0.9 | 9 | 72*
Cc1cc(C)n(CC(=O)NCc2cc(-c3nn(C)c(=O)c4ccccc34)ccc2C)n1 | -5 | 1.1 | -7 | 0.9 | -4 | -20
c1ccc(-c2noc(C34CC5CC(CC(C5)C3)C4)n2)cc1 | x | 1.2 | 2 | x | 4 | x
CCc1nnc(NC(=O)c2c(C)nn(-c3ccccc3)c2Cl)s1 | x | 1.2 | x | x | x | x
COCCn1c(C)cc(C2=NNC(=Nc3ccc(Cl)cc3Cl)SC2)c1C | x | 1.1 | 14 | x | 82* | x
O=C(CSCCN1C(=O)c2ccccc2C1=O)Nc1ccc2ccccc2c1 | x | x | -9 | x | -1 | x
COc1ccc(S(=O)(=O)Nc2cc(Sc3ncn[nH]3)c(O)c3ccccc23)cc1 | x | x | 90* | x | -5 | x
O=C1CN(C(=O)OCc2ccccc2)c2ccccc2N1 | 51* | 1.4 | -18 | 1 | 5 | 47
Cc1nc2c(C(=O)N3CCN(C)CC3)cnn2c(C)c1Cc1ccc(Cl)cc1 | x | 1.2 | -48 | x | 0 | x
O=C(CSc1nnnn1C1CCCC1)NCc1ccccc1 | x | 1.1 | x | x | x | x
Cc1ccc(C2NC(=O)c3ccccc3N2)s1 (centres undefined) | 77* | 0.6 | -9 | 0.9 | -4 | 89*
CCOc1ccc(NC(=O)c2ccccc2CO)cc1 | 51* | 1.6 | 6 | 0.9 | 2 | 71*
Cc1ccc(C2C(/C=C3/SC(=S)NC3=O)=C(c3cccs3)Oc3ccccc32)cc1 (centres undefined) | x | 1.2 | 78* | x | 2 | x
O=C(Nc1cnc2ccccn2c1=O)c1ccc(F)cc1 | 46 | 1.4 | -7 | 0.9 | 6 | 60*
Nc1c(C(=O)c2ccc(Cl)cc2)sc2nc3c(cc12)CCC3 | x | x | -4 | x | -5 | x
O=C1C(=O)c2c(C(=O)c3ccccc3)coc2-c2ccccc21 | x | x | 59* | x | 0 | x
COc1ccc(-c2csc(N3C(=O)C4C5c6ccccc6C(c6ccccc65)C4C3=O)n2)cc1 (centres undefined) | x | x | -8 | x | -2 | x
CC(C)CC(=O)Nc1ccc(-c2cn3ccsc3n2)cc1 | 52* | 0.6 | 46 | 0.9 | -2 | 52*
O=C(NCCn1ccc2ccccc21)c1ccc2c(c1)OCO2 | 76* | 1.4 | -7 | 0.9 | 3 | 72*
O=C(Nc1ccc2c(c1)OCCO2)c1ccc(Br)o1 | 33 | 1 | x | 0.9 | x | 59*
Cc1ccc(-n2c(C)nc3oc4ccccc4c(=O)c3c2=O)cc1 | 68* | 2.2* | 20 | 0.9 | -1 | 18
CCOc1ccc(Br)cc1CC(=O)O | 10 | 1 | x | 1 | x | -6
O=C(CC(Nc1ccccc1)c1ccc(F)cc1)c1ccccc1 (centres undefined) | x | x | 11 | x | 2 | x
CCCOC(=O)Nc1nc2ccccc2o1 | 34 | 1.5 | -4 | 0.9 | -2 | 58*
